Results reported in ChEMBL document CHEMBL2390938, “Synthesis and anti-inflammatory evaluations of β-lapachone derivatives” (Bioorg Med Chem, 2013).
One block for each compound: values may come before it. Active and inactive are the calls of the source. The rule behind the calls is not given here.

Assays:
[1] = target: Transcription factor p65 (Mus musculus) (UniProt Q04207); test: Inhibition of NFkappaB p65 nuclear translocation in LPS-stimulated mouse RAW264.7 cells after 24 hrs by DAPI staining-based laser confocal immunofluorescent microscopic analysis; type: cell-based
How it was run: (§1)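 Cells grown on glass coverslips 24 h, then given LPS 0.1 µg/mL and/or compound 0.5 µM. Fixed in 4% paraformaldehyde, permeabilized with 0.2% Triton X-100. Anti-p65 antibody applied 24 h, then Alexa 568 secondary 1 h. Nuclei stained with DAPI. Imaged by confocal microscopy.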

[2] = target: T1, MAP kinase p38 (Mus musculus) (UniProt P47811+O08911+Q9WUI1+Q9Z1B7); test: Inhibition of p38 MAPK phosphorylation in LPS-induced mouse RAW264.7 cells incubated for 2 hrs prior to LPS challenge measured after 24 hrs by Western blot analysis; type: cell-based
How it was run: (§2)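 Cells at 5 × 10^5/well, pretreated 2 h, then LPS 0.1 µg/mL for 24 h. 15 µg lysate protein run on 8% SDS-PAGE. p38 and p-p38 detected by Western blot with densitometry. Relative density = p-p38/β-actin. Means + S.D. of 3 experiments in triplicate.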

[3] = target: T1, MAP kinase p38 (Mus musculus); test: Inhibition of p38 MAPK phosphorylation in mouse RAW264.7 cells at 0.5 to 2 uM by Western blot analysis; type: cell-based; how it was run: as §2
[4] = test system: RAW264.7; test: Antiinflammatory activity in mouse RAW264.7 cells assessed as inhibition of LPS-induced COX-2 expression incubated for 2 hrs prior to LPS challenge measured after 24 hrs by Western blot analysis; type: functional, cell-based
How it was run: (§3)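 Cells at 5 × 10^5/well, pretreated 2 h, then LPS 0.1 µg/mL for 24 h. Lysed in RIPA and protein assayed by Bradford. 20–50 µg separated on 8–15% SDS-PAGE and blotted to PVDF. Probed for murine iNOS or COX-2, HRP secondary, ECL detection, densitometry. Means + S.D. of 3 experiments in triplicate.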

[5] = test system: RAW264.7; test: Antiinflammatory activity in mouse RAW264.7 cells assessed as downregulation of LPS-induced iNOS mRNA expression incubated for 2 hrs prior to LPS challenge measured after 9 hrs by RT-PCR analysis; type: functional, cell-based
How it was run: (§4)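 Cells at 5 × 10^5/well, pretreated 2 h, then LPS 0.1 µg/mL for 9 h. Total RNA isolated with Trizol. 1 µg RNA reverse-transcribed with oligo dT primers. Amplicons run on 3% agarose gel, band intensity normalized to GAPDH. Means + S.D. of 3 experiments in triplicate.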

[6] = test system: RAW264.7; test: Antiinflammatory activity in mouse RAW264.7 cells assessed as downregulation of LPS-induced TNFalpha expression incubated for 2 hrs prior to LPS challenge measured after 24 hrs by ELISA; type: functional, cell-based
How it was run: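 Cells seeded 5 × 10^5/well, pretreated 2 h with compound (0.5, 1.0, 2.0 or 5.0 µM), then LPS 0.1 µg/mL for 24 h. TNF-α measured in culture medium by ELISA kit. Means + S.D. of 3 separate experiments in triplicate.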

[7] = test system: RAW264.7; test: Antiinflammatory activity in mouse RAW264.7 cells assessed as inhibition of LPS-induced MMP-9 expression incubated for 2 hrs prior to LPS challenge measured after 24 hrs by gelatin zymographic analysis; type: functional, cell-based
How it was run: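 Cells plated 16–18 h, then treated with LPS 0.1 µg/ml plus compound (0.5, 1.0, 2.0 µM). Medium collected at 24 h and concentrated. Run on 7.5% acrylamide gel containing 2 mg/ml gelatin. Gel renatured in Triton X-100, then buffer overnight at 37 °C, developed 16–18 h in Tris pH 7.5/NaCl/CaCl2. Coomassie stain. MMP-9 band scanned, expressed as % of control.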

[8] = test system: RAW264.7; test: Antiinflammatory activity in mouse RAW264.7 cells assessed as inhibition of LPS-induced iNOS expression incubated for 2 hrs prior to LPS challenge measured after 24 hrs by Western blot analysis; type: functional, cell-based; how it was run: as §3
[9] = Induction of nitric oxide scavenging activity assessed as nitrite level at 10 uM at room temperature after 60 mins by Griess assay in presence of light and SNP; type: physicochemical; details: 1 h
How it was run: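 Sodium nitroprusside 2.5 mM in PBS incubated alone or with compound (10 µM) in light at room temperature for 60 min. Nitrite then measured by Griess reaction. 1400 W (10 µM) as comparator.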

[10] = test system: RAW264.7; test: Cytotoxicity against mouse RAW264.7 cells assessed as cell viability after 24 hrs by MTS assay; type: cell-based; details: RAW264.7, 24 h
How it was run: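 Cells seeded 5 × 10^4/well and exposed 24 h. MTS added, 1 h at 37 °C, absorbance read at 490 nm. Percent of control = Ab treated/Ab control × 100 (n = 3). IC50 is the concentration cutting absorbance by 50%, taken from the linear portion of the curve.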

[11] = test system: RAW264.7; test: Antiinflammatory activity in mouse RAW264.7 cells assessed as inhibition of LPS-induced nitric oxide production after 24 hrs by Griess assay; type: functional, cell-based; details: RAW264.7, 24 h
How it was run: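 Nitrite in medium read by Griess reagent (1% sulfanilamide, 0.1% naphthylethylenediamine in 5% phosphoric acid) mixed 1:1 with medium for 5 min. Absorbance at 550 nm, quantified against a sodium nitrite standard in culture medium.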

[12] = test system: RAW264.7; test: Antiinflammatory activity in mouse RAW264.7 cells assessed as inhibition of LPS-induced PGE2 production; type: functional, cell-based
[13] = test system: RAW264.7; test: Antiinflammatory activity in mouse RAW264.7 cells assessed as inhibition of LPS-induced COX-2 expression at 0.5 uM incubated for 2 hrs prior to LPS challenge measured after 24 hrs by Western blot analysis; type: functional, cell-based; how it was run: as §3
[14] = test system: RAW264.7; test: Antiinflammatory activity in mouse RAW264.7 cells assessed as inhibition of LPS-induced iNOS expression at 0.5 uM incubated for 2 hrs prior to LPS challenge measured after 24 hrs by Western blot analysis; type: functional, cell-based; how it was run: as §3
[15] = target: Transcription factor p65 (Mus musculus) (UniProt Q04207); test: Inhibition of NFkappaB p65 nuclear translocation in mouse RAW264.7 cells after 24 hrs by DAPI staining-based laser confocal immunofluorescent microscopic analysis; type: cell-based; how it was run: as §1
[16] = test system: RAW264.7; test: Antiinflammatory activity in mouse RAW264.7 cells assessed as inhibition of LPS-induced COX-2 expression at 0.5 to 2 uM incubated for 2 hrs prior to LPS challenge measured after 24 hrs by Western blot analysis; type: functional, cell-based; how it was run: as §3
[17] = test system: RAW264.7; test: Antiinflammatory activity in mouse RAW264.7 cells assessed as downregulation of LPS-induced iNOS mRNA expression at 2 uM incubated for 2 hrs prior to LPS challenge measured after 9 hrs by RT-PCR analysis; type: functional, cell-based; how it was run: as §4
[18] = test system: RAW264.7; test: Antiinflammatory activity in mouse RAW264.7 cells assessed as inhibition of LPS-induced iNOS expression at 0.5 to 2 uM incubated for 2 hrs prior to LPS challenge measured after 24 hrs by Western blot analysis; type: functional, cell-based; how it was run: as §3

Sequence of Transcription factor p65 (Mus musculus) (Q04207 whole entry): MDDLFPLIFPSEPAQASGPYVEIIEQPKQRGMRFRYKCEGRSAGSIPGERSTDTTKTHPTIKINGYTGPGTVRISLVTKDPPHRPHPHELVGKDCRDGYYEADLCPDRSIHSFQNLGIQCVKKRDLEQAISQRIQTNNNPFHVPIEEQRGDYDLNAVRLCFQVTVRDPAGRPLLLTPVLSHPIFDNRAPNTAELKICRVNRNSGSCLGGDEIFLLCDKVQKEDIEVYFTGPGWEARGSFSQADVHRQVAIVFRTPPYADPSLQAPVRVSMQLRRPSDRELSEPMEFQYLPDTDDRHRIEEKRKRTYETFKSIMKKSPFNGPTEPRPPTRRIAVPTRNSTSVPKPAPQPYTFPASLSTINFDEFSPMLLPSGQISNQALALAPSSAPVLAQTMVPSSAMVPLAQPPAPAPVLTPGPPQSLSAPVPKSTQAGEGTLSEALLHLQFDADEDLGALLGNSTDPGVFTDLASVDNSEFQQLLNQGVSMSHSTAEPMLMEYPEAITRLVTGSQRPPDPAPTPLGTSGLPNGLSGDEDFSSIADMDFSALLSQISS

SMILES: COc1ccc(-c2nc3c4ccoc4c4ccccc4c3[nH]2)cc1
IC50 [12]: 47 nM

SMILES: COc1ccc(NC2=CC(=O)/C(=N\O)c3ccccc32)cc1
IC50 [10]: 4690 nM
IC50 [11]: 870 nM

SMILES: CC1(C)CCC2=C(O1)c1ccccc1C(=O)C2=O [LAPACHONE]
inhibition [2]: Dose-dependent effect
inhibition [4]: Dose-dependent effect
Activity [5]: Dose-dependent effect
Activity [6]: Dose-dependent effect
inhibition [7]: Dose-dependent effect
inhibition [8]: Dose-dependent effect
Activity [9]: Not Active
IC50 [10]: 4060 nM
IC50 [11]: 470 nM

SMILES: O=C1C=C(Nc2ccccc2)c2ccccc2/C1=N/O
IC50 [10]: 1670 nM
IC50 [11]: 630 nM

SMILES: COc1ccc(OC2=CC(=O)/C(=N\O)c3ccccc32)cc1
inhibition [13]: Active
inhibition [14]: Active
Activity [9]: Not Active
IC50 [10]: 20600 nM
IC50 [11]: 1290 nM

SMILES: COc1ccc(NC2=CC(=O)C(=O)c3ccccc32)cc1
IC50 [10]: 1840 nM
IC50 [11]: 810 nM

SMILES: O=C1C=C(Oc2ccccc2)c2ccccc2C1=O
inhibition [13]: Active
inhibition [14]: Active
Activity [9]: Not Active
IC50 [10]: 28500 nM
IC50 [11]: 850 nM

Continued, in another order:

inhibition [1]: Active
inhibition [2]: Dose-dependent effect
inhibition [3]: inactive
Activity [9]: Not Active
IC50 [11]: 740 nM
SMILES: COc1ccc(OC2=CC(=O)C(=O)c3ccccc32)cc1
inhibition [4]: Dose-dependent effect
Activity [5]: Dose-dependent effect
Activity [6]: Dose-dependent effect
inhibition [7]: Dose-dependent effect
inhibition [8]: Dose-dependent effect
IC50 [10]: 31700 nM

inhibition [15]: Active
SMILES: Nc1ncnc2c1ncn2[C@@H]1O[C@H](CO)C[C@H]1O

Activity [9]: Not Active
IC50 [11]: 200 nM
SMILES: CC(=N)NCc1cccc(CN)c1 [1400W]
inhibition [16]: Active
Activity [17]: Active
inhibition [18]: Active
IC50 [10]: 47500 nM
